The results in this text go back to PubChem BioAssay AID720574 (Broad Institute, 2013).

Several values for one entry are separate records, joined by “and”; a condition that tells them apart may be missing. Equal values may be shown once. The campaign covered roughly 96,000 compounds. About 140 (0.15%) were called active. What follows is part of a selection rich in actives, with near analogues and random picks from the rest. Unmarked numbers belong to inactive results.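 The calls were made as follows: active = mean replicate inhibition above about 25%, with at least 55% of replicates also reaching it (limit read from the data, passing the limit was not always enough); inconclusive = only one of those two conditions met; inactive = neither condition met.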

Lysine-specific demethylase 4C (Homo sapiens), sequence (Q9H3R0 2-372 limits assumed): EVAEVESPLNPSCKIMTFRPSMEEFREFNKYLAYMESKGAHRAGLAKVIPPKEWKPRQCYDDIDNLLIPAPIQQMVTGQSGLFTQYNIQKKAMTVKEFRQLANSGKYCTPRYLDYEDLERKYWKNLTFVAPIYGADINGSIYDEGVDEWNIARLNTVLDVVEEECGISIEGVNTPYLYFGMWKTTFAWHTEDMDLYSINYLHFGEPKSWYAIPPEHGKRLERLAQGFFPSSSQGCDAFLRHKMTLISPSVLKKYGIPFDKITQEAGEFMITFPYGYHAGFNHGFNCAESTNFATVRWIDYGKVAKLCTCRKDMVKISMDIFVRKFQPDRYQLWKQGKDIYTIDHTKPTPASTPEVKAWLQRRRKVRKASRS

This assay deals with Lysine-specific demethylase 4C (Homo sapiens) (UniProt Q9H3R0). Briefly: inhibitors of GASC-1 (KDM4C) histone demethylase, primary screen, biochemical, single concentration HTS (AID 720574). Particulars: GST-KDM4C 2-372, H3K9me3 peptide, LANCE TR-FRET; at 12.5 µM; stronger effect = higher value. The procedure, abridged:
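Material: GST-tagged GASC-1 (JMJD2C) catalytic fragment, aa 2-372 / Quantity: enzyme final amount 10 nM / Medium: HEPES buffer, pH 7.5, plus ascorbate / Doses: one test concentration per compound / Incubation: 30 min reaction, 60 min detection, RT / Measured by: LANCE TR-FRET / Read-out: inhibition from TR-FRET ratio decrease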
As to `O=C(Cc1ccccn1)N1CC(=O)N2[C@H](C1)[C@@H](c1ccc(-c3ccccc3)cc1)[C@@H]2CO`, the inhibition is 1.11%.
For `O=C(C[C@@H]1C[C@@H]2c3cc(NS(=O)(=O)c4ccccc4)ccc3O[C@@H]2[C@@H](CO)O1)NC1CCCCC1`, the inhibition is -0.944%.
In the case of `CN1CCN(C(=O)C[C@@H]2CC[C@@H]3[C@@H](COc4ccc(NC(=O)c5ccc(F)c(F)c5)cc4C(=O)N3C)O2)CC1`, the inhibition is -0.587%.
With `O=C(c1ccncc1)N1C[C@@H]2[C@H](c3ccccc31)[C@H](CO)N2C(=O)c1ccncc1` the figure was -0.987%; with `CCC(=O)N1[C@H](C(=O)OC)[C@@H](CO)[C@@H]2Cn3c(ccc(-c4cccc(F)c4)c3=O)[C@@H]21`, 1.8%; with `CN(C)C(=O)[C@@H]1[C@@H](CO)[C@@H]2Cn3c(cccc3=O)[C@H]1N2C(=O)c1ccc(F)cc1`, -1.64%.
With `CS(=O)(=O)N1CC2(C1)[C@H](c1ccccc1)[C@H](CO)N2Cc1ccc(F)cc1` the figure was 0.43%; with `CCC(=O)Nc1ccc2c(c1)C(=O)N(C)[C@H]1CC[C@H](CC(=O)NCCOC)O[C@@H]1CO2`, 1.02%.
For the compound `COC(=O)C[C@H]1C[C@H]2c3cc(NC(=O)NC4CCCCC4)ccc3O[C@H]2[C@H](CO)O1`, the inhibition was 9.44%.
With `CCCN(C)C[C@H]1Oc2ncc(-c3cccnc3)cc2C(=O)N([C@@H](C)CO)C[C@@H]1C`, the inhibition was -0.329%.
Turning to `CN1CCN(C(=O)C[C@H]2CC[C@@H]3[C@H](COC[C@@H](O)CN3CC3CCCC3)O2)CC1`, the inhibition is 6.35%.
`CCCC#Cc1ccc([C@@H]2[C@@H](CO)N3C(=O)CN(C(=O)Nc4ccc(F)cc4)C[C@@H]23)cc1`: the inhibition is -0.912%.
Consider `O=C(c1ccncc1)N1CC[C@@H]2[C@H]1c1cc(Br)ccc1N[C@@H]2CO`, for which the inhibition was 1.89%.
With `CCCN1[C@@H]2c3ccc(-c4ccccc4)c(=O)n3C[C@@H]2[C@@H](CO)[C@@H]1C(=O)N(C)C` the figure was 0.941%; with `O=C(Nc1ccccc1F)N1CC(=O)N2[C@H](C1)[C@H](c1ccc(C#Cc3ccc(F)cc3)cc1)[C@@H]2CO`, 1.34%.
As for `CN(C)C(=O)C[C@@H]1CC[C@H](NC(=O)NC2CCCCC2)[C@@H](CO)O1`, the inhibition is -0.283%.
Regarding `O=C(CC1CC1)N1[C@@H]2CN(S(=O)(=O)c3ccccc3F)c3ccccc3[C@@H]2[C@@H]1CO`, the inhibition is 2%.
As for `CCCC(=O)Nc1ccc2c(c1)OC[C@H](C)N(C(=O)C1CCCC1)C[C@@H](C)[C@H](OC)CN(C)C2=O`, the inhibition was 0.661%.
`COc1ccc2c3c(n(C)c2c1)[C@@H](CO)N(C(=O)Nc1ccc(F)cc1)CC31CN(C(=O)NC(C)C)C1`: the inhibition is -0.434%.
For the compound `O=C(C[C@H]1CC[C@@H]2[C@H](COC[C@H](O)CN2Cc2ccccc2F)O1)NC1CCC1`, the inhibition is 1.48%.
For `C[C@H](CO)N1C[C@H](C)[C@@H](CN(C)Cc2ccc(-c3ccccc3)cc2)Oc2ccc(NC(=O)Cn3cnnn3)cc2C1=O`, the inhibition was -1.72%.
Turning to `C[C@@H]1CN([C@@H](C)CO)S(=O)(=O)c2ccc(-c3ccccc3F)cc2O[C@H]1CN(C)Cc1cncnc1`, the inhibition was 5.07%.
`C[C@H](CO)N1C[C@H](C)[C@H](CN(C)CC2CCCCC2)OCCCC[C@H](C)Oc2ccc(NS(=O)(=O)c3ccc(F)cc3)cc2C1=O`: the inhibition is -1.51%.
`O=C(C[C@@H]1CC[C@@H]2[C@H](COC[C@H](O)CN2Cc2cccc(-c3ccncc3)c2)O1)N1CCOCC1`: the inhibition was -0.984%.
For `Cc1noc(C)c1NC(=O)N[C@@H]1C=C[C@@H](CC(=O)Nc2ccccc2)O[C@H]1CO`, the inhibition was 1.04%.
`C/C=C/c1ccc([C@@H]2[C@@H](CO)N(C(=O)CN(C)C)C23CN(C(=O)C2CCCC2)C3)cc1`: the inhibition was 0.163%.
Turning to `COc1ccc(S(=O)(=O)N(C)C[C@H]2OCCCC[C@H](C)Oc3ccc(NC(=O)Nc4ccc5c(c4)OCO5)cc3C(=O)N([C@@H](C)CO)C[C@@H]2C)cc1`, the inhibition was 15.8%.
For the compound `O=C(NCC[C@H]1CC[C@H](NS(=O)(=O)c2ccccc2)[C@H](CO)O1)c1cc(Cl)cc(Cl)c1`, the inhibition is -1.8%.
In the case of `COc1ccccc1CNC(=O)C[C@H]1C[C@@H]2c3cc(NC(=O)Nc4ccccc4F)ccc3O[C@@H]2[C@H](CO)O1`, the inhibition was -9.36%.
Then `O=C(NCc1ccc(F)cc1)[C@@H]1[C@@H](CO)[C@@H]2Cn3c(cccc3=O)[C@@H]2N1C(=O)c1cccnc1`, with -0.929%.
For the compound `O=C(C[C@@H]1CC[C@H]2[C@@H](COC[C@@H](O)CN2S(=O)(=O)c2cccc(F)c2)O1)NCCCN1CCOCC1`, the inhibition was -0.281%.
In the case of `O=C(c1ccc2c(c1)OCO2)N1CC(=O)N2[C@H](C1)[C@@H](c1ccc(C#Cc3ccccc3)cc1)[C@@H]2CO`, the inhibition is -2.3%.
Regarding `CO[C@H]1CC[C@@H]2CCOc3c(C#N)cccc3C(=O)N(C)C[C@@H](OC)[C@H](C)C(=O)N(C)C[C@H]1O2`, the inhibition was 0.229%.
As to `CCC(=O)Nc1ccc2c(c1)C(=O)N(C)C[C@H](OC)[C@H](C)CN(CCC(F)(F)F)[C@H](C)CO2`, the inhibition is -0.234%.
In the case of `CC=Cc1ccc2n(c1=O)C[C@@H]1[C@@H](CO)[C@H](C(=O)N[C@H](C)c3ccccc3)N(C(=O)c3cnccn3)[C@H]21` (mixture of isomers), the inhibition was 0.423%.
On to `O=C(c1cnccn1)N1CC(=O)N2[C@H](C1)[C@@H](c1ccc(C#CC3CCCC3)cc1)[C@@H]2CO`, for which the inhibition was 7.28%.
Consider `CN(C)CC(=O)N[C@@H]1CC[C@@H](CCn2cc(C3CC3)nn2)O[C@H]1CO`, for which the inhibition was -0.3%.
For the compound `COc1ccc2c3c(n(C)c2c1)[C@@H](CO)N(C(=O)Nc1ccc(F)cc1)CC31CCN(C(=O)c2cccnc2)CC1`, the inhibition is -1.49%.
For the compound `N[C@@H]1CC[C@H](CCn2cc(C3CC3)nn2)O[C@@H]1CO`, the inhibition was 57.3% (active).
On to `Cc1ccccc1S(=O)(=O)N1[C@@H]2CNC[C@H]1C2c1ccc(-c2cccnc2)cc1` (stereo partly drawn), for which the inhibition is -0.633% and -0.155%.
For the compound `NCC[C@H]1CC[C@H](NC(=O)C2CC2)[C@@H](CO)O1`, the inhibition was 0.258%.
With `C/C=C/c1ccc([C@H]2[C@@H](CO)N(C(=O)C3CC3)[C@@H]2CNC(=O)NC(C)C)cc1`, the inhibition is 0.927%.
For the compound `COc1ccccc1C#Cc1cnc2c(c1)C(=O)N([C@H](C)CO)C[C@H](C)[C@H](CN(C)S(=O)(=O)c1cn(C)cn1)O2`, the inhibition is -1.15%.
On to `Cc1cccc(S(=O)(=O)N2C[C@@H](O)COC[C@H]3O[C@H](CC(=O)N4CCN(C)CC4)CC[C@@H]32)c1`, for which the inhibition is -1%.
For `O=C(C[C@H]1C[C@H]2c3cc(NC(=O)C4CCOCC4)ccc3O[C@H]2[C@@H](CO)O1)NCCN1CCCCC1`, the inhibition is 1.06%.
In the case of `COc1ccc(CN(C)C[C@@H]2Oc3ccc(NC(=O)Nc4ccc(F)cc4)cc3CC(=O)N([C@@H](C)CO)C[C@H]2C)cc1`, the inhibition is -0.133%.
In the case of `COc1ccc(-c2cnc3c(c2)C(=O)N([C@H](C)CO)C[C@@H](C)[C@H](CN(C)C(=O)Cc2ccncc2)O3)cc1`, the inhibition is -0.262%.
As to `COc1ccc2c3c([nH]c2c1)[C@@H](CO)N(C(=O)Nc1ccc(F)cc1)CC31CN(S(C)(=O)=O)C1`, the inhibition is -0.649%.
`Cc1cccc(S(=O)(=O)N2C[C@@H]3[C@H](c4ccccc42)[C@H](CO)N3CC2CCOCC2)c1`: the inhibition is -0.667%.
For `COc1ccc2c3c(n(C)c2c1)[C@@H](CO)N(C(C)=O)CC31CCN(C(=O)C2CC2)CC1`, the inhibition is -0.393%.
In the case of `C[C@H]1CCCCO[C@H](CN(C)C(=O)Nc2ccc(F)cc2)[C@@H](C)CN([C@@H](C)CO)C(=O)c2cc(NC(=O)CCC(F)(F)F)ccc2O1`, the inhibition was 1.63%.
On to `COc1ccccc1S(=O)(=O)N[C@@H]1CC[C@@H](CCn2cc(C3CCCCC3)nn2)O[C@H]1CO`, for which the inhibition was 0.124%.
With `O=C(NCC[C@@H]1CC[C@H](NC(=O)Nc2cc(F)ccc2F)[C@@H](CO)O1)Nc1ccc(Cl)cc1`, the inhibition was 0.858%.
As for `CN1C[C@@H]2[C@H](c3ccccc31)[C@@H](CO)N2C(=O)Nc1ccccc1`, the inhibition was -1.64%.
As to `C[C@H]1CCCCO[C@@H](CN(C)C(=O)Nc2cccc3ccccc23)[C@@H](C)CN([C@@H](C)CO)C(=O)c2cc(NS(=O)(=O)c3cn(C)cn3)ccc2O1`, the inhibition was -7.92%.
In the case of `COc1cccc(C(=O)Nc2ccc3c(c2)C(=O)N(C)[C@@H]2CC[C@@H](CC(=O)NCCCN4CCOCC4)O[C@@H]2CO3)c1`, the inhibition was -0.807%.
Consider `C/C=C/c1ccccc1[C@H]1[C@@H](C#N)N(c2nc(CC)cs2)[C@@H]1CO`, for which the inhibition was -0.26%.
Consider `CN1C(=O)c2cc(NC(=O)C3CCC3)ccc2OC[C@@H]2O[C@@H](CC(=O)NCCc3ccncc3)CC[C@H]21`, for which the inhibition was 1.45%.
For `C[C@H]1CN([C@@H](C)CO)C(=O)c2cc(C#Cc3ccccc3F)cnc2O[C@@H]1CN(C)C(=O)C1CC1`, the inhibition was -1.28%.
Then `COc1ccc2c3c(n(C)c2c1)[C@@H](CO)N(C(=O)CN1CCOCC1)CC31CN(C(=O)CC2CC2)C1`, with -1.48%.
Turning to `Cn1cnc(CCNC(=O)C[C@@H]2CC[C@H]3[C@@H](COC[C@@H](O)CN3C(=O)Nc3ccc(Cl)cc3)O2)c1`, the inhibition is -0.915%.
Turning to `CC(=O)N1[C@H](CO)[C@H](c2ccc(-c3ccccc3)cc2)[C@H]1CNC(=O)NC(C)C`, the inhibition was -0.299%.
In the case of `CCCC(=O)Nc1ccc2c(c1)C(=O)N(C)C[C@H](OC)[C@H](C)CN(C(=O)c1ccccn1)[C@H](C)CO2`, the inhibition is 0.027%.
